Shown are actives, neighbours in structure and some others; about 5.4% of the full set was active somewhere.
PLAP activator: PLAP enzyme activators, biochemical, luminescence, HTS; Alkaline phosphatase, placental type (Homo sapiens), P05187; purified PLAP enzyme, luminescent substrate read-out; hits give high values; activation fold at 20 µM; hit rate 1.2% among 96,000; AID 696, 2007; in the data active = activation fold above about 2
HePTP inhibitor: inhibitors of human HePTP phosphatase, primary screen, biochemical, absorbance, leukemia target. Tyrosine-protein phosphatase non-receptor type 7 (Homo sapiens), P35236. recombinant HePTP phosphatase activity, OD absorbance. inhibition, % at 20 µM. hit rate 0.64% among 110,000; in the data active = inhibition above about 50%;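 note: plate controls were vehicle for no effect and reference inhibitor for full effect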
Target sequence (P35236 whole entry, looked up): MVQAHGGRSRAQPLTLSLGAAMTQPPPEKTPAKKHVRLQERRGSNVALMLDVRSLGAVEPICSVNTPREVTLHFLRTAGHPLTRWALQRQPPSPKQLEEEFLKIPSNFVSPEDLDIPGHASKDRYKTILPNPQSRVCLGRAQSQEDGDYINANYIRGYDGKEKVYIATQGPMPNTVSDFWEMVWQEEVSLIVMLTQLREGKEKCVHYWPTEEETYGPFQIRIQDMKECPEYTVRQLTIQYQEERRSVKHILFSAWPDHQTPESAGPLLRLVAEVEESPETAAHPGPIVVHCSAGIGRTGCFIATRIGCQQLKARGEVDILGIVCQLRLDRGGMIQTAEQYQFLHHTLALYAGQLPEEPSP
Ecoli tolC: growth inhibitors of E. coli tolC mutant, primary screen, strain BW25113 ΔtolC::kan, 384-well | OD615 | growth inhibition, % at 10 µM (by protocol) | hit rate 2.2% among 65,000;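 active = growth inhibition at or above a cutoff equal to the mean over every tested compound plus 3 SD, cut at about 60% in these data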;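 note: growth measured after 20 h incubation at 37 °C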
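signal = optical density read at 615 nm | test system = E. coli ΔtolC::kan strain BW25113 | timing = 20 h compound exposure of bacteria at 37 °C | buffer or medium = LB medium plus 50 µg/mL kanamycin | compound dosing = 10 µM final, single dose | evaluation = % inhibition of E. coli growth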
PostGolgi ctrl: growth inhibition of yeast control strain, primary screen, counter-screen for post-Golgi transport modulator project | inhibition, % at 10 µM | efflux-deficient yeast background strain, growth absorbance A615, 16 h | AID 738, 2007 | hit rate 5% among 98,000
E coli WT exp: growth inhibitors of wild-type E. coli, primary screen, strain BW25113, expanded library, OD600; hit rate 0.15% among 98,000; AID 710, 2007; OD600 absorbance; growth inhibition, % at 100 µM;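 active = growth inhibition above about 50% at one test dose, limit read from the data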;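 note: growth measured after 20 h incubation at 37 °C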
PostGolgi yeast: phenotypic screen on post-Golgi transport, primary screen. AID 739, 2007. post-Golgi transport phenotypic cell assay. inhibition, % at 10 µM. hit rate 0.9% among 98,000;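 note: yeast cells grown in 1536-well plates; yeast grown about 18 h at 30C before absorbance read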
Numbers without * were called inactive; · = not tested or not shown. Cut-off read from the data, not from the text of the source, unless noted: active = inhibition above about 30%; inactive = the rest.

SMILES	PLAP activator	HePTP inhibitor	Ecoli tolC	PostGolgi ctrl	E coli WT exp	PostGolgi yeast
COc1ccc(CCNC(=O)Nc2ccccc2Cl)cc1OC	·	3	·	·	·	·
COc1ccc(CCCc2nnc(SCC(=O)Nc3ncc(C)s3)o2)cc1	1	1	-9	43*	-9	0
O=C(/C=C\c1ccc(-c2cc(Cl)ccc2Cl)o1)c1ccccc1	·	-2	·	·	·	·
CC(C)N(Cc1nc(-c2ccccc2)no1)C(=O)CN(C)S(=O)(=O)c1ccc(Br)cc1	1.3	·	·	62*	-8	10
Cc1cccc(OCCNc2cc(N3CCOCC3)ccc2[N+](=O)[O-])c1	0.9	·	·	66*	-5	-3
CCOC(=O)C1=C(CC)NC2=C(C(=O)CCC2)C1c1cc(OC)ccc1OC (stereo not given)	·	-6	·	·	·	·
Cn1c(C(=O)NCCCN2CCN(c3ccccc3F)CC2)cc2c(=O)n(C)c3ccccc3c21	2.3*	12	32	3	-2	-4
O=C(/C=C/c1ccccc1)CC(=O)C(F)(F)F	·	9	·	·	·	·
Nc1nnc(SCC(=O)Nc2ccc3c(c2)oc2ccccc23)s1	·	2	·	·	·	·
Cc1ccc(N(Cc2ccc([N+](=O)[O-])cc2)C(=O)c2ccco2)cc1	1	·	·	35*	-12	12
CCn1c(C)nc2c(CN(C)C)c(O)ccc21	·	4	·	·	·	·
CC1(C)Cc2c(C#N)c(N3CCN(C(=O)c4ccccc4)CC3)nc(-c3ccco3)c2CS1	·	-8	-2	35*	-9	14
CC(=O)c1cccc(NC(=O)CN(c2ccc(C)cc2)S(=O)(=O)c2cccc3nonc23)c1	1.2	7	16	34*	-5	-4
O=C1N(c2ccccc2)C2CS(=O)(=O)CC2N1c1ccc(Cl)cc1 (stereo not given)	·	1	·	·	·	·
Cc1ccc(C(=O)Nc2nc(-c3ccc4c(c3)Cc3ccccc3-4)cs2)cc1	·	-8	·	·	·	·
CCC1=NN2C(=N)/C(=C/c3ccc(-c4ccc([N+](=O)[O-])cc4OC)o3)C(=O)N=C2S1	·	-12	·	·	·	·
O=C1c2cccc3cccc(c23)C(=O)N1/N=C/c1ccccc1O	·	2	·	·	·	·
CC(C)NC(=O)C(=O)Nc1ccc(Cl)c(Cl)c1	·	8	·	·	·	·
CC(=O)NC(NC(C)=O)c1cccc([N+](=O)[O-])c1	·	-4	·	·	·	·
CCC(=O)Nc1nonc1-c1nc2ccccc2n1CCC(C)C	1	-4	50	36*	-6	3
Cc1nc2ccccc2n2c(-c3ccccc3)c3c(=O)n(C)c(=O)n(C)c3c12	1.7	·	·	47*	-7	17
CC(C)=CCC/C(C)=C/C1OCC(C)O1 (stereo not given)	·	4	·	·	·	·
CCOC(=O)c1c(-c2ccccc2)csc1NC(=O)c1ccc(OC(C)C)cc1	·	16	·	·	·	·
COC(=O)/C=C(\C)NC(=O)c1ccc(F)cc1	1.1	·	·	-5	7	-9
CC(C)(C)n1nc(-c2ccc(Cl)cc2)c2c(N)ncnc21	0.8	·	·	65*	-4	1
SMILES	PLAP activator	HePTP inhibitor	Ecoli tolC	PostGolgi ctrl	E coli WT exp	PostGolgi yeast
Cc1ccc(/C=C2\C=C(c3ccc(Cl)cc3)OC2=O)o1	·	82*	·	·	·	·
Cc1c(C)c2cc(Cl)c(O)c(CN3CCN(C)CC3)c2oc1=O	1	2	19	5	2	36*
CC(C)CNC(=O)CC(=O)N/N=C/c1ccc(C(=O)O)cc1	·	-2	·	·	·	·
COc1cccc(-n2nnnc2SCC(=O)Nc2ccc3c(c2)OCCO3)c1	0.8	·	·	31*	-4	39*
O=c1/c(=C/c2cccc(OCc3ccccc3F)c2)sc2nc3ccccc3n12	·	-5	·	·	·	·
CCC(C)(C)n1nnnc1C(c1cccnc1)N1CCN(c2cccc(C(F)(F)F)c2)CC1 (stereo not given)	1.3	·	·	96*	-8	86*
O=C(CN(c1cccc([N+](=O)[O-])c1)S(=O)(=O)c1ccccc1)Nc1ccc(F)c(Cl)c1	·	4	·	·	·	·
COc1ccc(/C=N\N2CCN(c3ccccc3OC)CC2)cc1OC	·	1	·	·	·	·
Cc1cc(C)nc(SCCn2c(N(C)Cc3ccccc3)nc3c2c(=O)n(C)c(=O)n3C)n1	1.2	·	·	34*	3	13
O=C(/C=C/c1ccccc1)CC(O)(c1ccccc1)C(F)(F)C(F)F (stereo not given)	0.5	·	·	66*	-1	8
O=C(c1ccc(C#CC2(O)CCCCC2)cc1)N1CCN(Cc2ccccc2)CC1	1.3	·	·	30*	1	10

Source: PubChem (several laboratories)
